Laboratory results as given in ChEMBL document CHEMBL1142212, “Length effects in antimicrobial peptides of the (RW)n series” (Antimicrob Agents Chemother, 2007).
Converted amounts (≈) assume the structure as drawn. Peptide text beside a SMILES is read from it.

Legend:
Escherichia coli [1] = experiment: Growth inhibition of Escherichia coli D31
Staphylococcus aureus [2] = experiment: Growth inhibition of Staphylococcus aureus ATCC BAA44
Escherichia coli [3] = experiment: Antimicrobial activity against Escherichia coli D31 after 18 hrs; conditions: D31, 18 h
Staphylococcus aureus [4] = experiment: Antimicrobial activity against Staphylococcus aureus ATCC BAA44 after 18 hrs
Erythrocyte = experiment: Hemolytic activity in sheep red blood cells; format: functional, Ovis aries
In short: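 Fresh sheep erythrocyte suspension was incubated with peptide in PBS pH 7.2 at 37°C for 30 min, then centrifuged at 3,000 rpm for 10 min. Supernatant was diluted 40-fold in water and read at OD540. Buffer gave 0% and 1% Triton-X gave 100% hemolysis. HD50 is the concentration giving 50% hemolysis, taken from dose-response curves.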

## N=C(N)NCCC[C@H](NC(=O)[C@H](Cc1c[nH]c2ccccc12)NC(=O)[C@H](CCCNC(=N)N)NC(=O)[C@H](Cc1c[nH]c2ccccc12)NC(=O)[C@H](CCCNC(=N)N)NC(=O)[C@H](Cc1c[nH]c2ccccc12)NC(=O)[C@H](CCCNC(=N)N)NC(=O)[C@H](Cc1c[nH]c2ccccc12)NC(=O)[C@@H](N)CCCNC(=N)N)C(=O)N[C@@H](Cc1c[nH]c2ccccc12)C(N)=O
Escherichia coli [1]
  IC50: 6.2 µM
Staphylococcus aureus [2]
  IC50: 3.6 µM
Escherichia coli [3]
  MBC50: 7.2 µM (≈ 12.4 µg/mL)
Staphylococcus aureus [4]
  MBC50: 6.9 µM (≈ 11.9 µg/mL)
Erythrocyte
  HD50: 76 µM

## N=C(N)NCCC[C@H](N)C(=O)N[C@@H](Cc1c[nH]c2ccccc12)C(N)=O (H-Arg-Trp-NH2)
Escherichia coli [1]
  IC50: 4300 µM
Staphylococcus aureus [2]
  IC50: 2100 µM
Escherichia coli [3]
  MBC50: 4700 µM (≈ 1690 µg/mL)
Staphylococcus aureus [4]
  MBC50: 2300 µM (≈ 827 µg/mL)
Erythrocyte
  HD50: 8900 µM

## N=C(N)NCCC[C@H](NC(=O)[C@H](Cc1c[nH]c2ccccc12)NC(=O)[C@@H](N)CCCNC(=N)N)C(=O)N[C@@H](Cc1c[nH]c2ccccc12)C(N)=O (H-RWRW-NH2)
Escherichia coli [1]
  IC50: 730 µM
Staphylococcus aureus [2]
  IC50: 210 µM
Escherichia coli [3]
  MBC50: 990 µM (≈ 695 µg/mL)
Staphylococcus aureus [4]
  MBC50: 620 µM (≈ 435 µg/mL)
Erythrocyte
  HD50: 3700 µM

## N=C(N)NCCC[C@H](NC(=O)[C@H](Cc1c[nH]c2ccccc12)NC(=O)[C@H](CCCNC(=N)N)NC(=O)[C@H](Cc1c[nH]c2ccccc12)NC(=O)[C@@H](N)CCCNC(=N)N)C(=O)N[C@@H](Cc1c[nH]c2ccccc12)C(N)=O (H-RWRWRW-NH2)
Escherichia coli [1]
  IC50: 16 µM
Staphylococcus aureus [2]
  IC50: 8 µM
Escherichia coli [3]
  MBC50: 29 µM (≈ 30.3 µg/mL)
Staphylococcus aureus [4]
  MBC50: 15 µM (≈ 15.7 µg/mL)
Erythrocyte
  HD50: 210 µM

## N=C(N)NCCC[C@H](NC(=O)[C@H](Cc1c[nH]c2ccccc12)NC(=O)[C@H](CCCNC(=N)N)NC(=O)[C@H](Cc1c[nH]c2ccccc12)NC(=O)[C@H](CCCNC(=N)N)NC(=O)[C@H](Cc1c[nH]c2ccccc12)NC(=O)[C@@H](N)CCCNC(=N)N)C(=O)N[C@@H](Cc1c[nH]c2ccccc12)C(N)=O (H-RWRWRWRW-NH2)
Escherichia coli [1]
  IC50: 9.6 µM
Staphylococcus aureus [2]
  IC50: 5.1 µM
Escherichia coli [3]
  MBC50: 14 µM (≈ 19.4 µg/mL)
Staphylococcus aureus [4]
  MBC50: 12 µM (≈ 16.6 µg/mL)
Erythrocyte
  HD50: 100 µM
